Measured values as given in PubChem BioAssay AID504650 (Molecular Libraries Program, Specialized Chemistry Center, …, 2011).
Activity calls are given as the source filed them.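 How the source made its calls: active means IC50 at or below 10 µM; inactive means the rest.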

Each molecule was assayed against Transitional endoplasmic reticulum ATPase (Homo sapiens) (UniProt P55072) (assay: VCP ATP hydrolysis inhibition, purified enzyme – biochemical, dose response, round 3, SAR follow-up (AID 504650)). Details: purified p97 ATPase, Kinase-Glo luminescence.
Chain of Transitional endoplasmic reticulum ATPase (Homo sapiens) (P55072 whole entry, looked up): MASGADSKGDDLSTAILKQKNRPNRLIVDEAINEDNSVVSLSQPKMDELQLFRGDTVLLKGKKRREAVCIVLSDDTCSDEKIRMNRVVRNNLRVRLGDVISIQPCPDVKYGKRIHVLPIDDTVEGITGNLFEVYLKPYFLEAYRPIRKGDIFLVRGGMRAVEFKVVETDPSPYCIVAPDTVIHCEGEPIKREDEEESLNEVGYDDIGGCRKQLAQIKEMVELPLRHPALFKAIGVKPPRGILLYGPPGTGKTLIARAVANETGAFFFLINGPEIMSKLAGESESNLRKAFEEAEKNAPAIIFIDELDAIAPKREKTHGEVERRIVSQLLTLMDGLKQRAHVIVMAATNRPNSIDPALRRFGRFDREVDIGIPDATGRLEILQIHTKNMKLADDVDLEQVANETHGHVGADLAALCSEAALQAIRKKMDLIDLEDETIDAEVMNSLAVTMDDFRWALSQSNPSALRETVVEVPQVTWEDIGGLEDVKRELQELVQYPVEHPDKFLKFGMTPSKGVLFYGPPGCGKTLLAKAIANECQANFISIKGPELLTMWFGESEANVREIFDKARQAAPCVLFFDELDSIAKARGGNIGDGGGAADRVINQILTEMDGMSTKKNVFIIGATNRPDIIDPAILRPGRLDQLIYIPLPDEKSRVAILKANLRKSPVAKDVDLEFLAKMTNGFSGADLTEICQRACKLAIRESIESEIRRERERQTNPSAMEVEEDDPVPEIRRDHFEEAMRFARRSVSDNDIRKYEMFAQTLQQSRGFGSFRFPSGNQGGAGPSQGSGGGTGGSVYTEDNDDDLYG
In short: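 System: Human p97 ATPase protein | Medium: Tris buffer pH 7.4 containing MgCl2 and EDTA | Reagent: ATP, 500 µM stock solution | Incubation: 10 min room-temperature enzyme–compound preincubation, 30 min 37 °C ATP reaction | Technique: Luminescent readout of unconsumed ATP (Kinase-Glo Plus) | Measure: IC50 from fit of percent remaining activity versus compound concentration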

SMILES	IC50
c1ccc(CNc2nc(N3CCOc4ccccc43)nc3c(-c4ccccc4)cccc23)cc1	3500 nM
COc1cccc2c(NCc3ccccc3)nc(NCc3cncs3)nc12	inactive
COc1cccc2c(NCc3ccccc3)nc(Nc3nc4ccccc4s3)nc12	500 nM
Clc1ccccc1-c1nc(N2CCCc3ccccc32)c2ccccc2n1	> 30000 nM (inactive)
CC(C)Nc1nc(Nc2cccc(Cl)c2)nc2ccccc12	> 30000 nM (inactive)
Nc1nc2ccccc2n1-c1nc2c(c(NCc3ccccc3)n1)CCCC2	50 nM
COc1cccc2c(NCc3ccccc3)nc(NC(=O)Nc3ccccc3)nc12	> 30000 nM (inactive)
Cc1nc(N2CCOc3ccccc32)nc(NCc2ccccc2)c1C	1100 nM
COc1cccc2c(NCc3ccccc3)nc(NCc3cccs3)nc12	1700 nM
CN(c1ccccc1)c1nc(NCc2ccccc2)c2ccccc2n1	> 30000 nM (inactive)
c1ccc(CNc2nc(N3CCOc4ccccc43)nc3ccsc23)cc1	400 nM
COc1cccc2c(NCc3ccccc3)nc(Nc3cccc(Cl)c3)nc12	500 nM
COc1cccc2c(NCc3ccccc3)nc(Nc3nc4ccccc4n3C)nc12	300 nM
COc1cccc2c(NCc3ccccc3)nc(NCC3CCCCC3)nc12	5400 nM
COc1cccc2c(NCC3CCCCC3)nc(N3CCOc4ccccc43)nc12	7400 nM
COc1cccc2c(NCc3ccccc3)nc(N3CCOCC3)nc12	inactive

SMILES	IC50
Nc1nc2ccccc2n1-c1nccc(NCc2ccccc2)n1	2800 nM
c1ccc(CNc2nc(N3CCc4ccccc4C3)nc3ccccc23)cc1	inactive
COc1ccc2c(c1)nc(N)n2-c1nc(NCc2ccccc2)c2cccc(OC)c2n1	480 nM
COc1cccc2c(NCc3ccccc3)nc(-n3c(N)nc4cc(C)c(C)cc43)nc12	2000 nM
COc1cccc2c(NCc3ccccc3)nc(N3CCN(C(C)=O)CC3)nc12	> 30000 nM (inactive)
COc1cccc2c(NCc3ccccc3)nc(Nc3cccc(F)c3)nc12	520 nM
COc1cccc2c(NCc3ccccc3)nc(Nc3cc(C)cc(F)c3)nc12	1500 nM
COc1cccc2c(NCc3ccccc3)nc(N3CCN(C)CC3)nc12	> 30000 nM (inactive)
COc1cccc2c(NCc3ccccc3)nc(Nc3ccccc3O)nc12	2600 nM
c1ccc(CNc2nc(N3CCOc4ccccc43)nc3c2CCCC3)cc1	110 nM
COc1cccc2c(NCc3ccccc3)nc(NC(C)c3ccccc3)nc12 (stereo unspecified)	inactive
c1ccc(CNc2ccnc(N3CCOc4ccccc43)n2)cc1	2900 nM
c1ccc2c(c1)OCCN2c1nc(N2CCOc3ccccc32)c2ccccc2n1	> 30000 nM (inactive)
Nc1nc2ccccc2n1-c1nc(NCc2ccccc2)c2ccccc2n1	110 nM
COc1cccc2c(NCc3ccccc3)nc(N(C)Cc3ccccc3)nc12	7000 nM
COc1ccc(-c2cccc3c(NCc4ccccc4)nc(N4CCOc5ccccc54)nc23)cc1	1100 nM

Further lines, results first:

IC50	SMILES
3300 nM	COc1cccc2c(NCc3ccccc3)nc(-n3cnc4ccccc43)nc12
2630 nM	CCCCOc1cccc2c(NCc3ccccc3)nc(N3CCOc4ccccc43)nc12
600 nM	COCCOc1cccc2c(NCc3ccccc3)nc(N3CCOc4ccccc43)nc12
> 30000 nM (inactive)	COc1cccc2c(NCc3ccccn3)nc(N3CCNc4ccccc43)nc12
4600 nM	COc1cccc2c(NCc3ccccc3O)nc(N3CCOc4ccccc43)nc12
inactive	COc1cccc2c(NCc3ccccn3)nc(N3CCOc4ccccc43)nc12
200 nM	COc1cccc2c(NCc3ccccc3)nc(N3CCOc4ccccc43)nc12
700 nM	COc1cccc2c(NCc3ccccc3)nc(-n3c(N)nc4cc(Cl)ccc43)nc12
45 nM	COc1cccc2c(NCc3ccccc3)nc(-n3c(N)nc4c(C)cccc43)nc12
3100 nM	COc1cccc2c(NCc3ccccc3)nc(N3CCN(C)c4ccccc43)nc12
400 nM	N#CCOc1cccc2c(NCc3ccccc3)nc(N3CCOc4ccccc43)nc12
1900 nM	COc1cccc2c(NCc3ccc(F)cc3)nc(N3CCOc4ccccc43)nc12
170 nM	OCCOc1cccc2c(NCc3ccccc3)nc(N3CCOc4ccccc43)nc12
800 nM	COc1cccc2c(NCc3ccccc3)nc(-n3c(N)nc4cc(Br)ccc43)nc12
110 nM	COc1cccc2c(NCc3ccccc3)nc(-n3c(=O)oc4ccccc43)nc12
110 nM	COc1cccc2c(NCc3ccccc3)nc(-n3c(N)nc4ccccc43)nc12
900 nM	COc1cccc2c(NCc3ccccc3)nc(N3CCNc4ccccc43)nc12
400 nM	CCN(CC)CCOc1cccc2c(NCc3ccccc3)nc(N3CCOc4ccccc43)nc12
2700 nM	COc1cccc2c(NCc3ccccc3)nc(N3CCN(C(C)=O)c4ccccc43)nc12
2400 nM	COc1cccc2c(NCc3ccc(O)cc3)nc(N3CCOc4ccccc43)nc12
240 nM	COc1cccc2c(NCc3ccccc3)nc(-n3c(N)nc4cc(C)ccc43)nc12
1200 nM	COc1cccc2c(NCc3cccs3)nc(N3CCOc4ccccc43)nc12
80 nM	COc1cccc2c(NCc3ccccc3)nc(-n3c(N)nc4cc(F)ccc43)nc12
1200 nM	Oc1cccc2c(NCc3ccccc3)nc(N3CCOc4ccccc43)nc12
